# Results as given in ChEMBL document CHEMBL4145680, “Tau-Centric Multitarget Approach for Alzheimer's Disease: Development of First-in-Class Dual Glycogen Synthase Kinase 3β and Tau-Aggregation Inhibitors” (J Med Chem, 2018).
# Calls of active or inactive are those of the source.
# Experiments:
# [1] = biological target: T1, Glycogen synthase kinase-3 beta (Homo sapiens, UniProt P49841); assay: Inhibition of GSK3beta (unknown origin) using GS-2 peptide substrate incubated for 30 mins by kinase-Glo luminescent assay
# Procedure, shortened: (§1)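 Human recombinant GSK-3β, 20 ng, in 50 mM HEPES pH 7.5 with 1 mM EDTA, 1 mM EGTA and Mg acetate. Incubated 30 min at 30 °C, then Kinase-Glo luminescence read after 10 min. Activity scaled between no-inhibitor and full-inhibition reference controls.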
# Target sequence in this assay (P49841 whole entry): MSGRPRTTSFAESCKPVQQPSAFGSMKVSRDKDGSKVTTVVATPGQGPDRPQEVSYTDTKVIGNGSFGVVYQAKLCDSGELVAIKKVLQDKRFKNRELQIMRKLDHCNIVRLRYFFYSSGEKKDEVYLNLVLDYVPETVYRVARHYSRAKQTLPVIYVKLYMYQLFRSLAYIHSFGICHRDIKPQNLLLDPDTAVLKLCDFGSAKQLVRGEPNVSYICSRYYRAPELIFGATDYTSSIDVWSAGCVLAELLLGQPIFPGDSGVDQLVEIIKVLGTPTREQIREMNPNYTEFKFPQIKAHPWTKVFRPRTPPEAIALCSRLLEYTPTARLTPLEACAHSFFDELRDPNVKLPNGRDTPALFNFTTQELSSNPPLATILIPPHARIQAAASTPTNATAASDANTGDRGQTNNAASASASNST
# [2] = biological target: T1, Glycogen synthase kinase-3 beta; assay: Inhibition of GSK3beta (unknown origin) at 10 uM using GS-2 peptide substrate incubated for 30 mins by kinase-Glo luminescent assay
# Procedure, shortened: as §1, with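 “acetate. Substrate prephosphorylated GS-2 peptide 25 µM with 1 µM ATP; DMSO ≤1%.” for “acetate.”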
# Target sequence in this assay (P49841 whole entry, looked up): as the sequence (P49841 whole entry) above
# [3] = system: Cerebellar granule neurone; assay: Neurotoxicity in rat primary cerebellar granule neurons assessed as reduction in cell viability at 5 uM incubated for 24 hrs by MTT assay; assay type: toxicity
# Procedure, shortened: (§2)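 Cerebellar granule neurons from 7-day-old rat pups, plated on poly-L-lysine at 3 × 10^5 cells/well in BME with FBS and 25 mM KCl. Cytosine arabinoside 10 µM added at 16 h. At 7 days in vitro, switched to serum-free BME with 25 mM KCl and treated 24 h at 0, 5, 25 or 50 µM. MTT 0.1 mg/mL for 20 min at 37 °C, A570. Mean ± SE of ≥3 experiments in triplicate, as % of control.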
# [4] = Hepatotoxicity in human HepG2 cells assessed as reduction in cell viability incubated for 24 hrs by MTT assay; assay type: toxicity, cell-based; details: hepg2, 24 h
# Procedure, shortened: (§3)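 HepG2 cells grown in DMEM with 10% FBS at 37 °C, 5% CO2, seeded at 0.5 × 10^5 cells/well and left 24 h. Exposed in serum-free DMEM for 24 h (concentrations listed as 0, 10, 25, 50 µM; elsewhere 0, 5, 25, 50 µM). MTT 0.1 mg/mL for 10 min at 37 °C in the dark. Formazan dissolved in Tris/Triton X-100, A570. Mean ± SE of ≥3 experiments in triplicate; reported as % of control.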
# [5] = Permeability in pH 7.4 PBS incubated for 2.5 hrs by PAMPA-BBB assay; assay type: ADME; details: read-out: permeability
# Procedure, shortened: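 PAMPA-BBB: donor filter coated with porcine brain lipid in dodecane (20 mg/mL). Compounds in PBS pH 7.4/EtOH 70:30, acceptor filled with the same. Sandwich incubated 2.5 h at 25 °C, then donor and acceptor concentrations measured by UV at 3–5 wavelengths, 3 wells, two runs. Ten reference drugs included for validation.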
# [6] = Hepatotoxicity in human HepG2 cells assessed as reduction in cell viability at 5 to 50 uM incubated for 24 hrs by MTT assay; assay type: toxicity, cell-based; details: hepg2, 24 h; procedure, shortened: as §3
# [7] = Inhibition of AcPHF6 peptide aggregation in pH 7.4 phosphate buffer at 10 uM by atomic force microscopy
# Procedure, shortened: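 AcPHF6 500 µM in water diluted to 50 µM in 50 mM phosphate pH 7.4, ±10 µM compound, no ThT. Incubated 80 min at 25 °C with 10 s shaking at 400 rpm each minute. Ultrafiltered (30 kDa cut-off), buffer exchanged to water, and the retained high-MW fraction adsorbed on mica. Imaged by PeakForce tapping-mode AFM.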
# [8] = biological target: CDC7/DBF4 (Cell division cycle 7-related protein kinase/Activator of S phase kinase) (Homo sapiens) (UniProt Q9UBU7+O00311); assay: Inhibition of CDC7/Dbf4 (unknown origin) at 10 uM incubated for 60 mins by Kinase-Glo assay; assay type: protein-complex assay; details: in the assay text read “ADP-Glo assay” for “Kinase-Glo assay”
# Procedure, shortened: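 CDC7/DBF4 enzyme, 25 ng/well, with 10 µM ATP (final) and PDKtide substrate. Incubated 60 min at room temperature. ADP-Glo reagent added for 40 min, then detection reagent for 30 min, and luminescence read. Inhibition calculated relative to the no-inhibitor maximum.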
# [9] = biological target: T1, Glycogen synthase kinase-3 beta; assay: Competitive inhibition of GSK3beta (unknown origin) at 10 uM using fixed level of GS-2 peptide substrate and varying ATP levels incubated for 30 mins by kinase-Glo luminescent assay
# Procedure, shortened: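 Human recombinant GSK-3β, 20 ng per reaction, in HEPES pH 7.5 buffer with EDTA, EGTA and Mg acetate. GS-2 prephosphorylated peptide held at 25 µM; ATP varied from 1 to 50 µM along with inhibitor level. 30 min at 30 °C, then Kinase-Glo luminescence read after 10 min. Lineweaver–Burk double-reciprocal analysis; means of two experiments, each run in triplicate.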
# Target sequence in this assay (P49841 whole entry, looked up): as the sequence (P49841 whole entry) above
# [10] = biological target: T1, Glycogen synthase kinase-3 beta; assay: Inhibition of GSK3beta (unknown origin) at 10 uM
# Procedure, shortened: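 Human recombinant GSK-3β (20 ng) with 25 µM GS-2 prephosphorylated peptide and 1 µM ATP in 50 mM HEPES pH 7.5, 1 mM EDTA, 1 mM EGTA, Mg acetate. DMSO at most 1%. 30 min at 30 °C; reaction stopped with Kinase-Glo, luminescence read after 10 min. Activity scaled between no inhibitor and full inhibition by a reference inhibitor.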
# Target sequence in this assay (P49841 whole entry, looked up): as the sequence (P49841 whole entry) above
# [11] = system: Cerebellar granule neurone; assay: Neurotoxicity in rat primary cerebellar granule neurons assessed as reduction in cell viability at 50 uM incubated for 24 hrs by MTT assay; assay type: toxicity; procedure, shortened: as §2
# [12] = system: Cerebellar granule neurone; assay: Neurotoxicity in rat primary cerebellar granule neurons assessed as reduction in cell viability at 5 to 25 uM incubated for 24 hrs by MTT assay; assay type: toxicity; procedure, shortened: as §2
# [13] = biological target: Casein kinase I isoform epsilon (Homo sapiens) (UniProt P49674); assay: Inhibition of human recombinant CK1epsilon at 10 uM incubated for 60 mins by Kinase-Glo assay
# Procedure, shortened: (§4)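 Human recombinant CK1δ or CK1ε, 16 ng, in 50 mM HEPES pH 7.5 with 10 mM MgCl2, 1 mM EGTA and Brij-35. Substrate 0.1% casein with 4 µM ATP; compound diluted to 10 µM before addition, DMSO ≤1%. Incubated 60 min at 30 °C, then Kinase-Glo luminescence read. Inhibition relative to no-inhibitor activity; mean of two experiments.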
# [14] = biological target: T1, Glycogen synthase kinase-3 beta; assay: Inhibition of okadaic acid-induced GSK-3beta-mediated tau hyperphosphorylation in human SH-SY5Y cells assessed as increase in cell viability pre-incubated for 1 hr before okadaic acid stimulation for 24 hrs by MTT assay; assay type: cell-based
# Procedure, shortened: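 SH-SY5Y cells grown in DMEM with 10% FBS, seeded at 60000 per well and used 48 h later. Compound given 1 h before 30nM okadaic acid, then 24 h incubation. Viability by MTT, 0.5mg/mL for at least 4 h, formazan dissolved in DMSO, absorbance at 595 nm. Expressed relative to control (=100); n=6 from three independent experiments.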
# Target sequence in this assay (P49841 whole entry, looked up): as the sequence (P49841 whole entry) above
# [15] = biological target: Casein kinase I isoform delta (Homo sapiens) (UniProt P48730); assay: Inhibition of human recombinant CK1delta at 10 uM incubated for 60 mins by Kinase-Glo assay; procedure, shortened: as §4
# [16] = Inhibition of AcPHF6 peptide aggregation in pH 7.4 phosphate buffer at 20 uM by CD Spectroscopy
# [17] = biological target: T1, Glycogen synthase kinase-3 beta; assay: Inhibition of GSK3beta (unknown origin) pre-incubated for 30 mins followed by ULight-GS (Ser641/pSer657) peptide substrate addition and measured after 1 hr by TR-FRET assay
# Target sequence in this assay (P49841 whole entry): as above
# Sequence of CDC7/DBF4 (Cell division cycle 7-related protein kinase/Activator of S phase kinase) (Homo sapiens) (O00311 whole entry, looked up): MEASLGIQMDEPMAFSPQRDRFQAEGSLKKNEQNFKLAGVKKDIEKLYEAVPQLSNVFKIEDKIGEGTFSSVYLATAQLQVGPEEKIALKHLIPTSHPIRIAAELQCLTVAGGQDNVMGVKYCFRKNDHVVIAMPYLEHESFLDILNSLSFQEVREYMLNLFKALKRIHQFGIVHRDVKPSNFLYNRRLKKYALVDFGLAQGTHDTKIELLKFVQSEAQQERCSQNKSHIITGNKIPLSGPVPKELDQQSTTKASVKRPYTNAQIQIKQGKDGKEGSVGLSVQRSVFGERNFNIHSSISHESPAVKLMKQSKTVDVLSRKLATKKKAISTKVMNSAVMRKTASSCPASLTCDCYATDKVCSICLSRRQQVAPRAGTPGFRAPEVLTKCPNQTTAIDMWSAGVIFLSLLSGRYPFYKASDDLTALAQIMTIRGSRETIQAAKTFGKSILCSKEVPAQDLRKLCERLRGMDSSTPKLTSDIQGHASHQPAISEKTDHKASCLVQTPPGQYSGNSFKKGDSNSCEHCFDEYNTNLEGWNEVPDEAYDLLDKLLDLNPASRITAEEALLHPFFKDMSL
# Sequence of CDC7/DBF4 (Cell division cycle 7-related protein kinase/Activator of S phase kinase) (Homo sapiens) (Q9UBU7 whole entry, looked up): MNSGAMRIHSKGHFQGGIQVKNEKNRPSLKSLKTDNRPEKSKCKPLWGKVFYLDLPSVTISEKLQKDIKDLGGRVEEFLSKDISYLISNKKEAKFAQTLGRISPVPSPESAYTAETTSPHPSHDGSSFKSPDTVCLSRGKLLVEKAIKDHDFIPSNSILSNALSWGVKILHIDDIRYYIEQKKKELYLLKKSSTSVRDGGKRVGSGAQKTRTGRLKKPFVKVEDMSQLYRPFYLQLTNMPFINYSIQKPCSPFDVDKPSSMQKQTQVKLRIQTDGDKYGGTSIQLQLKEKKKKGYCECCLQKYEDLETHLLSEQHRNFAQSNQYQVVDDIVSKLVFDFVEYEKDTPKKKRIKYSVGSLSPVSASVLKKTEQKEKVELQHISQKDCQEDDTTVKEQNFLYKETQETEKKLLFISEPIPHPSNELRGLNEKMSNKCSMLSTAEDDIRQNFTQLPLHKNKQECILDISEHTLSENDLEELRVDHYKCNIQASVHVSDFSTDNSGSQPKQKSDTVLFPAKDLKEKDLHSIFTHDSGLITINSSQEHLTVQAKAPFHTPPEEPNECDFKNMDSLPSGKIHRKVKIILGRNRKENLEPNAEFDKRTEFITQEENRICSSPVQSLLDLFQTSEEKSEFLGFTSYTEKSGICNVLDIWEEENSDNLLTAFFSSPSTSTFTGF
# Sequence of Casein kinase I isoform delta (Homo sapiens) (P48730 whole entry, looked up, canonical isoform): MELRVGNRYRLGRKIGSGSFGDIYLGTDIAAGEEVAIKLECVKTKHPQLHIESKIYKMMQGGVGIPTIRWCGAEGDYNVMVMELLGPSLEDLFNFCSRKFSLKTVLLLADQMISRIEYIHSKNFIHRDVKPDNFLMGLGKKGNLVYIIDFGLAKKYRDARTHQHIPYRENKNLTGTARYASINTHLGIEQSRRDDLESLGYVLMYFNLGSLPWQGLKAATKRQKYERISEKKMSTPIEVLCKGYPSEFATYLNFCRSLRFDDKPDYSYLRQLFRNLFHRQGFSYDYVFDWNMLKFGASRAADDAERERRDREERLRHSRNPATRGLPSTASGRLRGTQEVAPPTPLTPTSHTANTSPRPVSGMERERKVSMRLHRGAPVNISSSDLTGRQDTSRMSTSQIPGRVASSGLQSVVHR
# Sequence of Casein kinase I isoform epsilon (Homo sapiens) (P49674 whole entry, looked up, canonical isoform): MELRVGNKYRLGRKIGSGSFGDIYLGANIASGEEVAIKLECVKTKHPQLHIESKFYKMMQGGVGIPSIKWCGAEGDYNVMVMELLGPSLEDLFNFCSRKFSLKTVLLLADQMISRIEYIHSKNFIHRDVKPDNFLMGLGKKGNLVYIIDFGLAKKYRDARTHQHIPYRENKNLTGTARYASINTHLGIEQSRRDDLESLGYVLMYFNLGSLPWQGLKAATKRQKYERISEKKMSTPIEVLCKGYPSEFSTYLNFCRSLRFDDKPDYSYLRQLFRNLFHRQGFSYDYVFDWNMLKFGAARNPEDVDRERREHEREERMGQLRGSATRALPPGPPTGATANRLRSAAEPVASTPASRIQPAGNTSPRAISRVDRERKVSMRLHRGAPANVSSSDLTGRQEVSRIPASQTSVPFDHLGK
IC50 [1] [µM],inhibition [2] [%],Structure (SMILES),also measured
> 10,< 50,O=C1NC(=O)/C(=C/C=C/c2ccccc2)S1,–
6.13,> 50,O=C1NC(=O)/C(=C/c2cc3ccccc3nc2Cl)S1,–
> 10,–,O=C1NC(=O)/C(=C/c2cccc(F)c2)S1,–
–,–,CCc1ccc(CCOc2ccc(CC3SC(=O)NC3=O)cc2)nc1 (stereo not given) [PIOGLITAZONE],Activity [3]: Toxic; Activity [4]: Dose-dependent effect
6.03,> 50,O=C1NC(=O)/C(=C/c2c(-c3ccccc3)[nH]c3ccccc23)S1,–
> 10,< 50,O=C1NC(=O)/C(=C/c2ccc3ccccc3c2)S1,–
> 10,< 50,O=C1NC(=O)/C(=C/c2ccccn2)S1,–
> 10,< 50,COc1ccc2[nH]cc(/C=C3\SC(=O)NC3=O)c2c1,–
> 10,< 50,CN(C)c1ccc(/C=C/C=C2\SC(=O)NC2=O)cc1,–
> 10,< 50,O=C1NC(=O)/C(=C/c2ccccc2)S1,–
9.22,> 50,CN(C)c1ccccc1/C=C1\SC(=O)NC1=O,Activity [3]: Toxic; Papp at 2.5 h [5]: > 3.07 ×10⁻⁶ cm/s; Activity [4]: Dose-dependent effect
> 10,< 50,O=C1NC(=O)/C(=C/c2cccc(O)c2)S1,–
> 10,< 50,O=C1NC(=O)/C(=C/c2ccccc2F)S1,–
> 10,< 50,O=C1NC(=O)/C(=C/c2ccccc2O)S1,–
> 10,< 50,O=C1NC(=O)/C(=C/c2ccc(F)cc2)S1,–
> 10,< 50,O=C1NC(=O)/C(=C/c2c3ccccc3cc3ccccc23)S1,–
9.22,> 50,O=C1NC(=O)/C(=C/c2ccc(O)c([N+](=O)[O-])c2)S1,–
> 10,< 50,O=C1NC(=O)/C(=C/c2ccccc2OCc2ccccc2)S1,–

IC50 [1] [µM],inhibition [2] [%],Structure (SMILES),also measured
8.99,> 50,O=C1NC(=O)/C(=C/c2ccc(O)cc2)S1,–
8.54,> 50,CN(C)c1cccc(/C=C2\SC(=O)NC2=O)c1,Activity [3]: Toxic; Papp at 2.5 h [5]: > 3.07 ×10⁻⁶ cm/s; Activity [4]: Dose-dependent effect
7.99,> 50,O=C1NC(=O)/C(=C/c2cccs2)S1,–
7.08,> 50,COc1ccc(/C=C2\SC(=O)NC2=O)c(O)c1,–
> 10,< 50,O=C1NC(=O)/C(=C/c2ccco2)S1,–
7.47,> 50,O=C1NC(=O)/C(=C/c2cc3ccccc3s2)S1,Activity [3]: Toxic; Papp at 2.5 h [5]: > 3.07 ×10⁻⁶ cm/s; Activity [6]: Non-Toxic
7.01,> 50,O=C1NC(=O)/C(=C/c2ccc3c(c2)OCCO3)S1,–
> 10,< 50,O=C1NC(=O)/C(=C/c2ccc(-c3ccccc3)cc2)S1,–
> 10,< 50,CN(C)c1ccc(/C=C2\SC(=O)NC2=O)cc1,–
> 10,< 50,O=C1NC(=O)/C(=C/c2cc3ccccc3o2)S1,–
3.55,> 50,COc1ccc2nc(Cl)c(/C=C3\SC(=O)NC3=O)cc2c1,–
8.75,> 50,O=C1NC(=O)/C(=C/c2cccnc2)S1,–
–,> 50,COc1cc(/C=C2\SC(=O)NC2=O)ccc1O,–
> 10,< 50,Cn1c(/C=C2\SC(=O)NC2=O)nc2ccccc21,–
4.93,> 50,O=C1NC(=O)/C(=C/c2c[nH]c3ccccc23)S1,inhibition [7]: Active; inhibition [8]: inactive; inhibition [9]: Active; inhibition [10]: 95%; Activity [11]: Toxic; Activity [12]: Non-Toxic; inhibition [13]: inactive; inhibition [14]: Active; Papp at 2.5 h [5]: > 3.07 ×10⁻⁶ cm/s; inhibition [15]: inactive; Activity [6]: Non-Toxic; inhibition [16]: Active; IC50 [17]: 21 µM
1.42,> 50,O=C1NC(=O)/C(=C/c2ccncc2)S1,–
> 10,< 50,COc1cc(/C=C2\SC(=O)NC2=O)cc2c1OCO2,–
